As a reminder, the Ki is the dissociation constant of the complex between target and ligand, obtained from inhibition or displacement. A high value points to weaker binding. A word on the IC50: it is the concentration that inhibits the measured activity by half. A lower IC50 goes with higher potency.

The source made the active and inactive calls. The rule behind the calls is not given here.

The subject of test [1] is Prunus dulcis. Briefly: Inhibition of sweet almond beta-glucosidase at 1 mM.
In test [2] the target is Beta-galactosidase (Escherichia coli, UniProt Q8VNN2). The test is described as follows: Inhibition of Escherichia coli beta-galactosidase.
Test [3] relates to Saccharomyces cerevisiae. Briefly: Inhibition of yeast alpha-glucosidase at 1 mM.
Test [4] concerns Penicillium pittii. The test is described as follows: Inhibition of Penicillium pittii CCF 2277 beta-N-acetylglucosaminidase at 2 mM.
Test [5] relates to Talaromyces flavus. Briefly: Inhibition of Talaromyces flavus CCF 2686 beta-N-acetylglucosaminidase at 2 mM.
In test [6] the test system is Penicillium oxalicum. The test is described as follows: Inhibition of Penicillium oxalicum CCF 1959 beta-N-acetylglucosaminidase at 2 mM.
The subject of test [7] is Aspergillus oryzae. Briefly: Inhibition of Aspergillus oryzae CCF 1066 beta-N-acetylglucosaminidase at 2 mM.
Test [8] deals with T1, Early activation antigen CD69 (Homo sapiens, UniProt Q07108).
T1 sequence (Q07108 whole entry): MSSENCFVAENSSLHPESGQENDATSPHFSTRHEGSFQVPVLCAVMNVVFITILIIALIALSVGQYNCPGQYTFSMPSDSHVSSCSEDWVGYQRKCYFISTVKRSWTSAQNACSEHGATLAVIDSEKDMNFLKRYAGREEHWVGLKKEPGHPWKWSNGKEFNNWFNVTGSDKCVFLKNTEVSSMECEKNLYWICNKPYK
The test is described as follows: Binding affinity to rhodamine-labeled human CD69 receptor after 2 hrs by fluorescence assay. The method in brief:
(§1)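 Competitive displacement assay: the compound's ability to displace a high-affinity receptor ligand was measured on rat NKR-P1A and human CD69 activating receptors. Affinity was expressed relative to free N-acetyl-D-glucosamine as the reference ligand.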

For test [9], the target named is T2, Killer cell lectin-like receptor subfamily B member 1A (Rattus norvegicus, UniProt P27471).
T2 sequence (P27471 whole entry): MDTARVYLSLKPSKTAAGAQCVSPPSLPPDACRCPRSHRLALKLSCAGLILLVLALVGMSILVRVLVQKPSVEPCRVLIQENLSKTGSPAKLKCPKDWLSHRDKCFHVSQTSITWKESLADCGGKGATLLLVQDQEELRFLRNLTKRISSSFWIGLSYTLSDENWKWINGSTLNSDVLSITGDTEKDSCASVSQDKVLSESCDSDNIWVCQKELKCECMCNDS
Briefly: Binding affinity to fluorescein-labeled rat NKR-P1A after 2 hrs by fluorescence assay. Summed up:
as §1

Test [10] addresses Alpha-galactosidase (Coffea arabica) (UniProt Q42656). The test is described as follows: Inhibition of green coffee bean alpha-galactosidase at 1 mM.
The target in test [11] is Beta-galactosidase (Escherichia coli) (UniProt Q8VNN2). Briefly: Inhibition of Escherichia coli beta-galactosidase at 1 mM.
The target in test [12] is T3, Beta-galactosidase (Aspergillus oryzae) (UniProt Q2U7N3).
T3 sequence (whole entry): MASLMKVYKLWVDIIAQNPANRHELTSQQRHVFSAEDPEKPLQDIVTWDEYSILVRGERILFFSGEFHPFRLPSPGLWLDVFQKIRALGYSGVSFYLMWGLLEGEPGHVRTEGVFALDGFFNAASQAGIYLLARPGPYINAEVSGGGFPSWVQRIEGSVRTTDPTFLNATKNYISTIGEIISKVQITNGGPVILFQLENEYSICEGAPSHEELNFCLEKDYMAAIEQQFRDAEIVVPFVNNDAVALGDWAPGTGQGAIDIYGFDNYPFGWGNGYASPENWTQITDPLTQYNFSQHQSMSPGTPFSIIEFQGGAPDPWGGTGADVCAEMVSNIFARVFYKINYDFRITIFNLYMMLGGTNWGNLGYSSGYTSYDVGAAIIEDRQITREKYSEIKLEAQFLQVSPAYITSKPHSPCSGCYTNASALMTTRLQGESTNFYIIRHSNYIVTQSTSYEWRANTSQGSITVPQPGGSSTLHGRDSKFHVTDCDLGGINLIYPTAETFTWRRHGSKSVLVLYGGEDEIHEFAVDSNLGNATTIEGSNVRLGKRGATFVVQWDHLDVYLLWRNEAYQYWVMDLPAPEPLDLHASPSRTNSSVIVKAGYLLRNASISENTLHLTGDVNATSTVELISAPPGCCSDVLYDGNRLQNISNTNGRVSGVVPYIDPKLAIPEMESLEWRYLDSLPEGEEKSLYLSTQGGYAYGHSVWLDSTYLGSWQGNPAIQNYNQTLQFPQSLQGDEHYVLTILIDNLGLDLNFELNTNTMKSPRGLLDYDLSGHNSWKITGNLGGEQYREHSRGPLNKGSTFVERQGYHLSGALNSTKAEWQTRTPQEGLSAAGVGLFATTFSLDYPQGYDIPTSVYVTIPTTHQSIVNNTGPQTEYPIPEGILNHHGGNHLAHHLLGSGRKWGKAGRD
The test is described as follows: Inhibition of Aspergillus oryzae beta-galactosidase at 1 mM.

Alpha-galactosidase (Coffea arabica), sequence (Q42656 16-378 limits assumed): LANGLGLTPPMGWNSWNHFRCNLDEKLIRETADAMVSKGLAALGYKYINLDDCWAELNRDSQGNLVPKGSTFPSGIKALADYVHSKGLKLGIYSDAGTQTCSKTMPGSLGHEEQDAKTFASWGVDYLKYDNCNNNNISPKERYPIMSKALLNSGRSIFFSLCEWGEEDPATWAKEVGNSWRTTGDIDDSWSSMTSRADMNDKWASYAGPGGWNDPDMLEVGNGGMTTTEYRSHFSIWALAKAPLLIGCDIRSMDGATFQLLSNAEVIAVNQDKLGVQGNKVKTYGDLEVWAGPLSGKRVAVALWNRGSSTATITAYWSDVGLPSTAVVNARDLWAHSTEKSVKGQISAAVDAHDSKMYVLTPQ
Beta-galactosidase (Escherichia coli), sequence (Q8VNN2 whole entry, looked up): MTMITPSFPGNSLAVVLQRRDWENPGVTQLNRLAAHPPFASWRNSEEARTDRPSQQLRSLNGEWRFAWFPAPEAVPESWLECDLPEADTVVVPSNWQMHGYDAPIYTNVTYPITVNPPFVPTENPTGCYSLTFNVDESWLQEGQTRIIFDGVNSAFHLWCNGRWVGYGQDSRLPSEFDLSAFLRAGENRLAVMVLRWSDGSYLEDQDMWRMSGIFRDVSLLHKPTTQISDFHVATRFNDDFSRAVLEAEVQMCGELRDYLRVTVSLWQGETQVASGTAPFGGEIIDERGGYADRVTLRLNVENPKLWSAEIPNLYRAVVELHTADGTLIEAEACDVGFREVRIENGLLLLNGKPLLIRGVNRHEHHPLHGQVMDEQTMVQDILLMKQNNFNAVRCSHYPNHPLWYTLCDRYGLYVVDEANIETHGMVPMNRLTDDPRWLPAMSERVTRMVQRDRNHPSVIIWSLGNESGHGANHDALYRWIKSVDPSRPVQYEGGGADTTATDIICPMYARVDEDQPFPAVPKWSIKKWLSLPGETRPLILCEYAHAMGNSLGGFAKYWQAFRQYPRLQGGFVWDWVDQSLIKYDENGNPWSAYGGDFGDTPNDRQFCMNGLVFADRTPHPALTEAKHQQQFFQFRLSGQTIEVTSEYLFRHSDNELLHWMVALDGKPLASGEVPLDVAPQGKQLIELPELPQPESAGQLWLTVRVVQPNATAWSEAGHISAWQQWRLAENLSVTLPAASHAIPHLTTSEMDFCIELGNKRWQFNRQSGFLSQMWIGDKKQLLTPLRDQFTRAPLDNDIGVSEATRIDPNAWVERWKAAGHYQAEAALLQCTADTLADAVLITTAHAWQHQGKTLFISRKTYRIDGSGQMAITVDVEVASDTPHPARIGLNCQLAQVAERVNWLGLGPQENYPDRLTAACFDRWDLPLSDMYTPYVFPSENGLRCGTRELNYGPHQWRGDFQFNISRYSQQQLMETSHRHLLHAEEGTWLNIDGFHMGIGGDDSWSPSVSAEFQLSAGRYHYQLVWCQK
Beta-galactosidase, sequence (Q8VNN2 whole entry): as the sequence (Q8VNN2 whole entry, looked up) above

As for `OC[C@H]1O[C@@H](n2ccnn2)[C@H](O)[C@@H](O)[C@@H]1O`, in test [1], the inhibition entry was “inactive”.

`OC[C@H]1O[C@@H](n2cc(-c3ccccc3)nn2)[C@H](O)[C@@H](O)[C@@H]1O` came in with a Ki in [2] of 330 µM.

As for `OC[C@H]1O[C@H](n2ccnn2)[C@H](O)[C@@H](O)[C@@H]1O`, the inhibition entry in [3] was “inactive”.

For the compound `CC(=O)N[C@@H]1[C@@H](O)[C@H](O)[C@@H](CO)O[C@H]1n1ccnn1`, the inhibition entry in [4], in [5], in [6] and in test [7] was “inactive” throughout. For the same compound, the IC50 was 3.98 µM in test [8] and 0.0631 µM in [9].

As for `OC[C@H]1O[C@H](n2ccnn2)[C@H](O)[C@@H](O)[C@H]1O`, the inhibition entry in test [10] was “inactive”.

With `CC(=O)N[C@@H]1[C@@H](O)[C@H](O)[C@@H](CO)O[C@H]1O` [N-ACETYLGLUCOSAMINE], the results for the 50% inhibitory concentration (IC50) in test [8] and in [9] were 126 µM and 2 µM, respectively.

In the case of `OC[C@H]1O[C@@H](n2ccnn2)[C@H](O)[C@@H](O)[C@H]1O`, the inhibition entry in [11] and in [12] was “inactive” in each case.

These data come from ChEMBL document CHEMBL1177763, “Synthesis and biological activity of glycosyl-1H-1,2,3-triazoles” (Bioorg Med Chem Lett, 2010).
